These results are taken from ChEMBL document CHEMBL2029267, “Rapid assembly of a library of lipophilic iminosugars via the thiol-ene reaction yields promising pharmacological chaperones for the treatment of Gaucher disease” (J Med Chem, 2012).

Test [1] deals with T1, Beta-galactosidase (Homo sapiens) (UniProt P16278).
T1 sequence (whole entry): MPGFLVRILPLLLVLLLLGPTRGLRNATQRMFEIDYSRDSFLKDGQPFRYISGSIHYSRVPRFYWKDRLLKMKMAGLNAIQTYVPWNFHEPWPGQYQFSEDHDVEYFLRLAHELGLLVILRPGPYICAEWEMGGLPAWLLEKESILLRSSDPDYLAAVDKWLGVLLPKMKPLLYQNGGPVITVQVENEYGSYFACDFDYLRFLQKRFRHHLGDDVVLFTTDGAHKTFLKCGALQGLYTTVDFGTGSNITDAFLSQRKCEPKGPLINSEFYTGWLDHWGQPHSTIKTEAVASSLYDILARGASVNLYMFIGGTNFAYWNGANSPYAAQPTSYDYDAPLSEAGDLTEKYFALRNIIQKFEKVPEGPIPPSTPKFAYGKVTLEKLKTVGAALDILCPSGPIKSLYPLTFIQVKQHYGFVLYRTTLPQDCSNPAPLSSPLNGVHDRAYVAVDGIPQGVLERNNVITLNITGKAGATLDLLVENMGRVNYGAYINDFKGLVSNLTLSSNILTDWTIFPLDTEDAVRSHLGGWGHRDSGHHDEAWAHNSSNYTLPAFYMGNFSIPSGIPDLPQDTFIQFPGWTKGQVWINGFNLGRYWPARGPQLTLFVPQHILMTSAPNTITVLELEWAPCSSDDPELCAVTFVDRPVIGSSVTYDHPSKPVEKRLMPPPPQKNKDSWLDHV
In words: Inhibition of human lysosomal beta-galactosidase using 4-methylumbelliferyl beta-Dgalactopyranoside as substrate at 200 uM by fluorimetric analysis. The procedure, abridged:
(§1)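 Enzyme source was a lysosomal-enzyme-enriched ConA-bound human placental fraction, run in 100 mM citrate–phosphate pH 4.5 with 0.025% human serum albumin at 37 °C. Compound was tested at 200 μM in triplicate. An equal volume of 4-MU substrate was added: α-Glc 3.0 mM (α-glucosidase), α-Gal 1.0 mM (α-galactosidase), β-Gal 0.5 mM (β-galactosidase). Reactions were stopped with 4-fold excess 100 mM aminomethylpropanol and fluorescence read at 365/460 nm.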

In test [2] the target is T2, Lysosomal acid glucosylceramidase (Homo sapiens, UniProt P04062).
T2 sequence (P04062 whole entry): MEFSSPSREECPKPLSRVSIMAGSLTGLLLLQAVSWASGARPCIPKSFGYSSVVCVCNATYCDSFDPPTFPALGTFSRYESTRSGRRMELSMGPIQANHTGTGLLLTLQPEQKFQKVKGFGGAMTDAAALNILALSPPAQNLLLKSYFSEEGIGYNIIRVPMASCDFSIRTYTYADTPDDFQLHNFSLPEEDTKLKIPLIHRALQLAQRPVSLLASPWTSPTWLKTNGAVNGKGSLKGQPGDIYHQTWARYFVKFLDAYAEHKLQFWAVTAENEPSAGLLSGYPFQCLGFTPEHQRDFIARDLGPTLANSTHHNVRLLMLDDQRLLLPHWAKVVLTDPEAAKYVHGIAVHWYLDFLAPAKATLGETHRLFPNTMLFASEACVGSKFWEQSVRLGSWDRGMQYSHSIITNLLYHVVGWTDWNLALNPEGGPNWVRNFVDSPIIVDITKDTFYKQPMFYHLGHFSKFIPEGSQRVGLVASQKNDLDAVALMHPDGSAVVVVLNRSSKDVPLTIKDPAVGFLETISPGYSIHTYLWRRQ
In words: Competitive inhibition of wild type human glucocerebrosidase using 4-methylumbelliferyl beta-D-glucopyranoside as substrate after 15 mins by Dixon and Line-Weaver Burk plot analysis […].

Test [3] is filed under the species Homo sapiens. In words: Inhibition of human lysosomal alpha-galactosidase using 4-methylumbelliferyl alpha-D-galactopyranoside as substrate at 200 uM by fluorimetric analysis. The method, boiled down: as §1
Test [4] concerns the target T3, Lysosomal acid glucosylceramidase (Homo sapiens) (UniProt P04062).
T3 sequence (whole entry): T2 sequence (P04062 whole entry)
In words: Thermal denaturation of human glucocerebrosidase by differential scanning fluorimetry assessed as change in melting temperature at 100 uM and pH 7. For orientation: In DSF a fluorescence change marks the thermal transition of the protein.

The species named for test [5] is Homo sapiens. In words: Activation of intracellular glucocerebrosidase p.L444P mutant in gaucher patient fibroblast using 4-methylumbelliferyl beta-D-glucopyranoside as substrate relative to control.
For test [6], the species on record is Homo sapiens. In words: Activation of intracellular glucocerebrosidase p.L444P mutant in gaucher patient fibroblast using 4-methylumbelliferyl beta-D-glucopyranoside as substrate assessed as concentration at which 50% of maximum increase in activity.
Test [7] relates to T4, Lysosomal acid glucosylceramidase (Homo sapiens), P04062 [N409S].
T4 sequence (whole entry): T2 sequence (P04062 whole entry) with N409S
In words: Activation of intracellular glucocerebrosidase p.N370S mutant in gaucher patient fibroblast using 4-methylumbelliferyl beta-D-glucopyranoside as substrate assessed as concentration at which 50% of maximum increase in activity.

Test [8] addresses Lysosomal alpha-glucosidase (Homo sapiens) (UniProt P10253). In words: Inhibition of human lysosomal alpha-glucosidase using 4-methylumbelliferyl alpha-D-glucopyranoside as substrate at 200 uM by fluorimetric analysis. The procedure, abridged: as §1
The subject of test [9] is T4, Lysosomal acid glucosylceramidase (Homo sapiens), P04062 [N409S]. In words: Activation of intracellular glucocerebrosidase p.N370S mutant in gaucher patient fibroblast using 4-methylumbelliferyl beta-D-glucopyranoside as substrate relative to control.
Test [10] addresses T2, Lysosomal acid glucosylceramidase. Description: Competitive inhibition of wild type human glucocerebrosidase using 2,4-dinitrophenyl beta-D-glucopyranoside as substrate after 3 mins by Dixon and Line-Weaver Burk plot analysis at pH 5. The method, boiled down: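 Continuous UV assay with 4.0 nM GBA and 2,4-dinitrophenyl β-D-glucoside, started by adding enzyme. A400 was followed, linear over 3 min. Three substrate levels were run at about seven inhibitor levels (0.2–5 Ki), with nonlinear fit to a competitive model checked by Dixon and Lineweaver–Burk plots.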

Molecules are shown by their SMILES. Residue numbers refer to the chain shown, from its start. Calls of active or inactive are those of the source. The calls are words filed in the database; no cut-off is given here.

For orientation: Ki means a measure of affinity in units of concentration, obtained from inhibition or displacement. For the molecule `O=C(NCCSCC[C@H]1NC[C@@H](O)[C@H](O)[C@H]1O)Nc1ccccc1`, the inhibition entry in test [1], in [3] and in test [8] was “inactive” each time. In addition, the affinity in test [2] corresponds to a Ki of 12 nM. Besides, the deltaTm in [4] stood at 11 K. The fold change (FC) is 1.1 in test [5] and 2.3 in [9]. In addition, the Activity in [6] came out at 64 nM; in [7], 90 nM.
`O[C@@H]1[C@@H](O)[C@@H](CCSC2CCCCC2)NC[C@H]1O`: the inhibition result in [1], in test [3] and in test [8] was “inactive” in each case. This molecule came in with a Ki in [2] of 4 nM. Also, the deltaTm in test [4] came to 13 K. Moreover, the fold change (FC) is 1.3 in test [5] and 2.2 in test [9]. Moreover, the Activity in test [6] was 0.6 nM; in test [7], 1.3 nM.
For `CCCC(=O)NCCSCC[C@H]1NC[C@@H](O)[C@H](O)[C@H]1O`, the inhibition result in [1], in test [3] and in [8] was “inactive” in each case. For the same molecule, in [10], the Ki was determined as 200 nM. Further, the deltaTm in [4] is 8.2 K. Moreover, the fold change (FC) in test [5] is 1.3; in test [9] it was 2.7. For the same molecule, the Activity in test [6] is 2900 nM; in test [7], 2700 nM.
As for `O=C(CSCC[C@H]1NC[C@@H](O)[C@H](O)[C@H]1O)NCc1ccccc1`, the inhibition entry in [1], in [3] and in test [8] was “inactive” in each case. In test [10], this molecule showed an inhibition constant Ki of 30 nM. For the same molecule, the deltaTm in [4] amounted to 11 K. The fold change (FC) in test [5] came to 1.3; in test [9], 2.5. Also, the results for the Activity in test [6] and in [7] were 63 nM and 190 nM, respectively.
Regarding `CCN(CC)C(=O)CCCSCC[C@H]1NC[C@@H](O)[C@H](O)[C@H]1O`, the inhibition result in test [1], in [3] and in test [8] was “inactive” throughout. The molecule further displayed a Ki in test [10] of 250 nM. Besides, the deltaTm in test [4] is 10 K. Besides, the fold change (FC) in test [5] was 1.3; in test [9], 2.7. The Activity in test [6] is 500 nM; in test [7], 800 nM.
On to `CC(C)CCSCC[C@H]1NC[C@@H](O)[C@H](O)[C@H]1O`, for which the inhibition entry in test [1], in test [3] and in [8] was “inactive” each time. This molecule also came in with an inhibition constant Ki in [2] of 4.4 nM. In [4], the deltaTm was 14 K. The fold change (FC) stood at 1.2 in [5] and 2 in test [9]. Also, the Activity in test [6] is 0.3 nM; in [7], 1.2 nM.
In the case of `CCSCC[C@H]1NC[C@@H](O)[C@H](O)[C@H]1O`, the inhibition result in test [1], in test [3] and in [8] was “inactive” in each case. In addition, in test [10], the inhibition constant Ki worked out at 180 nM. The deltaTm in [4] came to 7 K. The figures for the fold change (FC) in test [5] and in test [9] were 1.3 and 2.5, respectively. For the same molecule, the Activity in test [6] worked out at 300 nM; in [7], 600 nM.
Regarding `CC(C)SCC[C@H]1NC[C@@H](O)[C@H](O)[C@H]1O`, the inhibition result in [1], in [3] and in [8] was “inactive” each time. In test [10], this molecule returned a Ki of 76 nM. The deltaTm in [4] was found to be 7.8 K. The fold change (FC) in [5] is 1.4; in test [9] it was 2.3. Besides, the results for the Activity in test [6] and in [7] were 2.2 nM and 38 nM, respectively.
Take `O[C@H]1[C@H](O)CNC[C@@H]1O`: the inhibition result in test [1], in test [3] and in test [8] was “inactive” each time. Moreover, in test [4], the deltaTm amounted to 3.6 K. The values for the fold change (FC) in [5] and in test [9] were 1.1 and 1.5, respectively. Moreover, the Activity in [6] stood at 44600 nM; in test [7], 24000 nM.
In the case of `C=C[C@H]1NC[C@@H](O)[C@H](O)[C@H]1O`, the inhibition result in [1], in test [3] and in test [8] was “inactive” each time. Also, the inhibition constant (Ki) in [10] is 2700 nM. In test [4], the deltaTm is 3.4 K. Moreover, the fold change (FC) in [5] came out at 1.3; in test [9], 1.4. Moreover, the Activity in test [6] amounted to 1700 nM; in [7] it was 1800 nM.
On to `CC(C)(C)SCC[C@H]1NC[C@@H](O)[C@H](O)[C@H]1O`, for which the inhibition entry in [1], in test [3] and in test [8] was “inactive” each time. In [10], this molecule came in with an inhibition constant (Ki) of 29 nM. The deltaTm in test [4] worked out at 8.4 K. The fold change (FC) in test [5] stood at 1.2; in [9], 2.3. In addition, the Activity was found to be 25 nM in test [6] and 49 nM in test [7].
`O=C(CCCSCC[C@H]1NC[C@@H](O)[C@H](O)[C@H]1O)N1CCOCC1`: the inhibition result in [1], in test [3] and in [8] was “inactive” in each case. In [10], this molecule yielded a Ki of 450 nM. Also, in test [4], the deltaTm was determined as 7.6 K. Also, the figures for the fold change (FC) in test [5] and in test [9] were 1.3 and 3.2, respectively. Further, the Activity in test [6] worked out at 1500 nM; in test [7] it was 4500 nM.
Consider `CC[C@H]1NC[C@@H](O)[C@H](O)[C@H]1O`, for which the inhibition entry in [1], in test [3] and in test [8] was “inactive” in each case. In [10], this molecule gave an inhibitory constant (Ki) of 1100 nM. Also, in test [4], the deltaTm came to 4.4 K. For the same molecule, the figures for the fold change (FC) in [5] and in test [9] were 1.2 and 2.1, respectively. For the same molecule, the Activity in test [6] amounted to 7000 nM.
